# Assay results gathered from unrelated publications.
# Compare with care: the assays were run in different laboratories.
# Target: Protein kinase C epsilon type (PRKCE, Homo sapiens, UniProt Q02156)
# Residues used in one study (Q02156 1-737): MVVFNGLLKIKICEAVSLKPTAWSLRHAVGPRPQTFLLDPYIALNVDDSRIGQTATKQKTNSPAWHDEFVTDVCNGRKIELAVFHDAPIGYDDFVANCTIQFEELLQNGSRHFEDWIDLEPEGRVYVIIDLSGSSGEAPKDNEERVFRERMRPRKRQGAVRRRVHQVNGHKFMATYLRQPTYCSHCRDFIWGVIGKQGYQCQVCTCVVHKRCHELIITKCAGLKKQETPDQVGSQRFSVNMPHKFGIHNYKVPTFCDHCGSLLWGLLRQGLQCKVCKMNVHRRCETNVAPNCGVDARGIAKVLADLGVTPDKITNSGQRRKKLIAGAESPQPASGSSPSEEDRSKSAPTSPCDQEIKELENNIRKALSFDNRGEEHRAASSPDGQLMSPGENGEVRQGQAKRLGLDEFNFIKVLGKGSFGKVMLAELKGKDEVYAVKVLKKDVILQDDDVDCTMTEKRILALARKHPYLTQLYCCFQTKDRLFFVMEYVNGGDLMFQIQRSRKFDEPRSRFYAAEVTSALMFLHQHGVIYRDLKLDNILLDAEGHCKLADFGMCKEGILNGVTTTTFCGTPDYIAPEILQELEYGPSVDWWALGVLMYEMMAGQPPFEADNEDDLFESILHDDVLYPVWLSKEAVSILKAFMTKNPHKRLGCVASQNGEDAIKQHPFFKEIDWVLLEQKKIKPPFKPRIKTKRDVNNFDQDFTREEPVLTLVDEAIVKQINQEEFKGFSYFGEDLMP
SMILES,assay,conditions,remaining binding
O=C(c1ccc(Nc2ncc(Cl)c(-c3cc4ccccc4s3)n2)cc1)N1CCC(N2CCCC2)CC1,"binding, competition with immobilised ligand",1 µM,50%
CN(CCCC(F)(F)F)c1nccc(-c2cnn3ncccc23)n1,binding,1 µM,82%
C=CC(=O)N1CCC(C(=O)NCC(=O)N2CCN(c3nc(-c4cnc(N)nc4C(F)F)nc(N4CCOCC4)n3)CC2)CC1,"binding, competition with immobilised ligand",1 µM,79%
COCCOc1nc(-c2ccc(Cl)nc2)nc2c1CN(C(=O)c1ncn3ccccc13)CC2,"cell-free assay, competition with immobilised ligand",0.1 µM,89%
N[C@H]1CCN(c2nccc(-c3cnn4ncccc34)n2)C1,binding,1 µM,100%
COc1cnc(Nc2cccc(S(N)(=O)=O)c2)nc1N1CCN(c2ccccc2)C(=O)C1,"binding, competition with immobilised ligand",1 µM,100%
CN(c1ccnc(CNc2nc(Nc3ccc4c(c3)CC(=O)N4)ncc2C(F)(F)F)n1)S(C)(=O)=O,"cell-free assay, competition with immobilised ligand",1 µM,50%
C[C@@H]1CN(c2ccc3ncc(-c4ccc5[nH]nc(C6CC6)c5c4)n3n2)C[C@H](C)O1,"binding, competition with immobilised ligand",50 nM,86%
O=C(Nc1ccc(Oc2ccc(F)cc2)cc1)N1CCc2ncccc2[C@H]1c1ccc(F)cc1,"cell-free assay, competition with immobilised ligand",1 µM,100%
COc1ncc2cc3ccccc3nc2c1C#N,"cell-free assay, competition with immobilised ligand",5 µM,89%
Cc1cnn2ncc(-c3ccnc(N(C)C)n3)c2c1,binding,1 µM,100%
CNC(=O)[C@@H]1CC[C@@H](n2c(-c3ccc4cnccc4c3)nc3ccc(C(=O)NCc4cccc(C(N)=O)c4)cc32)C1,"binding, competition with immobilised ligand",1 µM,85%
CCS(=O)(=O)c1cc2cc(C[C@](O)(CC(C)(C)c3ccc(F)cc3C(N)=O)C(F)(F)F)[nH]c2cn1,"cell-free assay, competition with immobilised ligand",1 µM,96%
C[C@@H]1CCN(c2nccc(-c3cnn4ncccc34)n2)C1,binding,1 µM,100%
O=C(c1ccc(Nc2nccc(-c3cc4ccccc4s3)n2)cc1)N1CCC(N2CCCC2)CC1,"binding, competition with immobilised ligand",1 µM,68%
O=C(N[C@H]1CCCCC/C=C\C2C[C@@]2(C(=O)O)NC(=O)[C@@H]2C[C@@H](Oc3ccncc3)CN2C1=O)OC1CCCC1 (some centres unmarked),"cell-free assay, competition with immobilised ligand",1 µM,100%
CN(C)c1ncc(F)c(-c2cnn3ncccc23)n1,binding,1 µM,95%
O=C(NCC1CCOCC1)c1n[nH]cc1NC(=O)c1c(F)cccc1F,"binding, competition with immobilised ligand",1 µM,87%
O=C(NCCCN1CCOCC1)c1ccc(Nc2ncc(Cl)c(-c3ccc(Cl)s3)n2)cc1,"binding, competition with immobilised ligand",1 µM,67%
c1cnn2ncc(-c3ccnc(N4CCC45COC5)n3)c2c1,binding,1 µM,100%
CN(C)C(=O)Cn1cc(-c2nc(C3(c4ccc(-c5cnc(N)nc5)cc4)CC3)no2)cn1,"cell-free assay, competition with immobilised ligand",1 µM,90%
CN(C)c1nccc(-c2cnn3ncccc23)n1,binding,1 µM,100%
CSc1cccnc1N1CCN(Cc2nc3ccccc3[nH]2)CC1,"cell-free assay, competition with immobilised ligand",1 µM,77%
N#Cc1ccccc1CSc1nnc2c(n1)[nH]c1ccccc12,"binding, competition with immobilised ligand",10 µM,100%
Cc1c[nH]c2nccc(Oc3c(F)cc(Nc4cc(Cl)nc(N)n4)cc3F)c12,"cell-free assay, competition with immobilised ligand",0.1 µM,96%
c1cncc(-c2cccc(Nc3nccc(NC4CCCCC4)n3)c2)c1,"binding, competition with immobilised ligand",10 µM,46%
